The target of one series is A3G (Homo sapiens, UniProt Q9HC16). The experiment in a line: Inhibition of deamination activity of purified A3G. The series is classed as biochemical.
The subject of a further series is SupT1 cells. As to the kind of experiment: Alkaline comet assay in SupT1 cells. Format: cell-based. To be noted: no radiation; Tail DNA % and Olive Tail Moment. In a few lines:
(§1)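 Alkaline comet assay. One day after culturing, cells were pre-treated or not with peptides for 2 h, then γ-irradiated (4 Gy) or mock-irradiated. Cells were embedded in low-melting agarose. Lysis was 2 h in ice-cold 2.5 M NaCl, 100 mM EDTA, 10 mM Tris pH 10, 1% Triton X-100 and 10% DMSO. DNA was unwound 20 min at 4°C in NaOH/EDTA pH 13 and electrophoresed 45 V, 20 min. Slides were neutralised and stained with ethidium bromide. Tail DNA % and Olive tail moment were scored from random fields.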

The subject of the next series is H9 cells. As to the kind of experiment: Alkaline comet assay in H9 cells. To be noted: no radiation; Tail DNA % and Olive Tail Moment. The series is classed as cell-based. In a few lines: as §1
The target of series [1] is APOBEC3G (A3G), wild type, C-terminal His6 tag (human) (UniProt Q9HC16).
Series [2] deals with APOBEC3G (A3G), wild type, C-terminal His6 tag (human, UniProt Q9HC16 1-384). As to the kind of experiment: cell-based or functional assay.

Peptide text beside a SMILES is read from it.

APOBEC3G (A3G), wild type, C-terminal His6 tag (human), sequence (Q9HC16 whole entry): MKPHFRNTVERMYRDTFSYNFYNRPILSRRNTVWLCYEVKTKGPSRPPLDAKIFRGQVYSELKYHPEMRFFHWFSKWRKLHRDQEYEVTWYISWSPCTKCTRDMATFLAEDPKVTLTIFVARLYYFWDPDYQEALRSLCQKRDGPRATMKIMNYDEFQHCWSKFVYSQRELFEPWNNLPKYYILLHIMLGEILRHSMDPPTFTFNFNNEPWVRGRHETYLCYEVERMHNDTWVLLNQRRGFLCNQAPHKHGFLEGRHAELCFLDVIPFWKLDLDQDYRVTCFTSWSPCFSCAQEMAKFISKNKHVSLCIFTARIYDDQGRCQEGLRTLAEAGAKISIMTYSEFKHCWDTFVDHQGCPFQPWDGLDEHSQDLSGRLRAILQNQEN
A3G, sequence (Q9HC16 whole entry): as above
APOBEC3G (A3G), wild type, C-terminal His6 tag, sequence (Q9HC16 whole entry): as above

A word on the IC50: it is the concentration needed to halve the response being measured. The molecule `CSCC[C@H](NC(=O)[C@@H](N)CCCNC(=N)N)C(=O)N[C@@H](Cc1c[nH]cn1)C(=O)N[C@@H](CC(N)=O)C(=O)N[C@@H](CC(=O)O)C(=O)N[C@H](C(=O)N[C@@H](Cc1c[nH]c2ccccc12)C(=O)N[C@H](C(=O)N[C@@H](CC(C)C)C(=O)N[C@@H](CC(C)C)C(=O)N[C@@H](CC(N)=O)C(=O)N[C@@H](CCC(N)=O)C(=O)N[C@@H](CCCNC(=N)N)C(=O)N[C@@H](CCCNC(=N)N)C(=O)NCC(=O)O)C(C)C)[C@@H](C)O` [Peptide A3G226-240] (H-RMHNDTWVLLNQRRG-OH) registered an IC50 at A3G of 60 µM. What is called Ki is the dissociation constant of the complex between target and ligand, obtained from inhibition or displacement. Turning to `CC[C@H](C)[C@H](N)C(=O)N[C@@H](Cc1c[nH]cn1)C(=O)N[C@@H](CC(C)C)C(=O)N[C@@H](Cc1ccc(O)cc1)C(=O)N[C@@H](Cc1ccc(O)cc1)C(=O)N[C@@H](Cc1ccccc1)C(=O)N[C@@H](CC(=O)O)C(=O)N[C@@H](CS)C(=O)N[C@@H](Cc1ccccc1)C(=O)O` [Vif107-115] (H-IHLYYFDCF-OH), in the series on SupT1 cells, the “DNA damage in non-irradiated SupT1 cells (comet assay)” value is “did not induce any damage”. For the same molecule, the “DNA damage in non-irradiated H9 cells (comet assay)” value in the series with H9 cells is “did not induce any damage”. Besides, at A3G, the inhibition constant Ki is around 1.71 µM. Molecule `CC(C)C[C@H](NC(=O)[C@H](Cc1ccc(O)cc1)NC(=O)[C@@H](NC(=O)[C@H](CCC(=O)O)NC(=O)[C@H](Cc1cnc[nH]1)NC(=O)[C@H](CCCNC(=N)N)NC(=O)CNC(=O)[C@H](CCCNC(=N)N)NC(=O)[C@@H](NC(=O)[C@@H](N)Cc1c[nH]c2ccccc12)C(C)C)[C@@H](C)O)C(=O)N[C@@H](CS)C(=O)N[C@@H](Cc1ccc(O)cc1)C(=O)N[C@@H](CCC(=O)O)C(=O)N[C@H](C(=O)N[C@@H](CCC(=O)O)C(=O)O)C(C)C` [Peptide A3G211-225] (H-WVRGRHETYLCYEVE-OH) showed an IC50 on A3G of 10 µM. In turn, Vif 25-39 (27AA28) (peptide) displayed an IC50 of inhibition of ssDNA deamination by purified A3G in series [1] of 4.5 µM. As to `CSCC[C@H](NC(=O)[C@H](Cc1c[nH]cn1)NC(=O)[C@H](Cc1c[nH]cn1)NC(=O)[C@H](CCCCN)NC(=O)[C@@H](N)C(C)C)C(=O)N[C@@H](Cc1ccc(O)cc1)C(=O)N[C@H](C(=O)N[C@@H](CO)C(=O)NCC(=O)N[C@@H](CCCCN)C(=O)N[C@@H](C)C(=O)N[C@@H](CCCNC(=N)N)C(=O)O)C(C)C` [Vif25-36], on A3G, the 50% inhibitory concentration (IC50) was 50 µM. Consider `CSCC[C@H](NC(=O)[C@H](Cc1c[nH]cn1)NC(=O)[C@H](Cc1c[nH]cn1)NC(=O)[C@H](C)NC(=O)[C@@H](N)C(C)C)C(=O)N[C@@H](Cc1ccc(O)cc1)C(=O)N[C@H](C(=O)N[C@@H](CO)C(=O)NCC(=O)N[C@@H](CCCCN)C(=O)N[C@@H](C)C(=O)N[C@@H](CCCNC(=N)N)C(=O)NCC(=O)N[C@@H](Cc1c[nH]c2ccccc12)C(=O)N[C@@H](Cc1ccccc1)C(=O)O)C(C)C` [Vif 25-39 (26A)], for which, on A3G, inhibition was half-maximal at 8 µM (IC50). Molecule `CSCC[C@H](NC(=O)[C@H](C)NC(=O)[C@H](C)NC(=O)[C@H](C)NC(=O)[C@@H](N)C(C)C)C(=O)N[C@@H](Cc1ccc(O)cc1)C(=O)N[C@H](C(=O)N[C@@H](CO)C(=O)NCC(=O)N[C@@H](CCCCN)C(=O)N[C@@H](C)C(=O)N[C@@H](CCCNC(=N)N)C(=O)NCC(=O)N[C@@H](Cc1c[nH]c2ccccc12)C(=O)N[C@@H](Cc1ccccc1)C(=O)O)C(C)C` [Vif 25-39 (26AAA28)] (H-VAAAMYVSGKARGWF-OH) yielded an IC50 against A3G of 10 µM.

As for `CC(C)C[C@H](NC(=O)[C@@H](N)CCCNC(=N)N)C(=O)N[C@@H](Cc1ccc(O)cc1)C(=O)N[C@@H](Cc1ccc(O)cc1)C(=O)N[C@@H](Cc1ccccc1)C(=O)N[C@@H](Cc1c[nH]c2ccccc12)C(=O)N[C@@H](CC(=O)O)C(=O)O` [Peptide A3F305-311] (H-RLYYFWD-OH), in the series with SupT1 cells, the “DNA damage in non-irradiated SupT1 cells (comet assay)” value is “did not induce breaks”. The “DNA damage in non-irradiated H9 cells (comet assay)” value with H9 cells is “did not induce breaks”. On A3G, this molecule showed an IC50 of 1 µM.

As to `CC(C)C[C@H](NC(=O)[C@H](CCCNC(=N)N)NC(=O)[C@H](C)N)C(=O)N[C@@H](Cc1ccc(O)cc1)C(=O)N[C@@H](Cc1ccc(O)cc1)C(=O)N[C@@H](Cc1ccccc1)C(=O)N[C@@H](Cc1c[nH]c2ccccc12)C(=O)N[C@@H](CC(=O)O)C(=O)N[C@H](C(=O)O)[C@@H](C)O` [Peptide A3F304-312] (H-ARLYYFWDT-OH), the “DNA damage in non-irradiated SupT1 cells (comet assay)” value in the series on SupT1 cells is “did not induce breaks”. Besides, the “DNA damage in non-irradiated H9 cells (comet assay)” value with H9 cells is “did not induce breaks”. In addition, the midpoint of inhibition on A3G, the IC50, lay at 8 µM. As to `CSCC[C@H](NC(=O)[C@H](Cc1c[nH]cn1)NC(=O)[C@H](Cc1c[nH]cn1)NC(=O)[C@H](CCCCN)NC(=O)[C@@H](N)C(C)C)C(=O)N[C@@H](Cc1ccc(O)cc1)C(=O)N[C@H](C(=O)N[C@@H](CO)C(=O)NCC(=O)N[C@@H](CCCCN)C(=O)N[C@@H](C)C(=O)N[C@@H](CCCNC(=N)N)C(=O)NCC(=O)N[C@@H](Cc1c[nH]c2ccccc12)C(=O)N[C@@H](Cc1ccccc1)C(=O)O)C(C)C` [Vif25-39], in the series with SupT1 cells, the “DNA damage in non-irradiated SupT1 cells (comet assay)” value was “did not induce any damage”. For the same molecule, in the series with H9 cells, the “DNA damage in non-irradiated H9 cells (comet assay)” value is on record as “did not induce any damage”. This molecule also returned an IC50 on A3G of 0.6 µM.

In series [1], Vif25-36 (peptide) gave an IC50 of inhibition of ssDNA deamination by purified A3G of 50 µM. Still for that read-out and setting: the result for Vif25-39 (peptide) reads 0.6 µM.

Vif 25-39 (26AAA28) (peptide) displayed an IC50 of inhibition of ssDNA deamination by purified A3G in series [1] of 10 µM. In the case of Vif105-119 (peptide), in series [1], the IC50 of inhibition of ssDNA deamination by purified A3G was 0.1 µM. Take `CSCC[C@H](NC(=O)[C@H](C)NC(=O)[C@H](C)NC(=O)[C@H](CCCCN)NC(=O)[C@@H](N)C(C)C)C(=O)N[C@@H](Cc1ccc(O)cc1)C(=O)N[C@H](C(=O)N[C@@H](CO)C(=O)NCC(=O)N[C@@H](CCCCN)C(=O)N[C@@H](C)C(=O)N[C@@H](CCCNC(=N)N)C(=O)NCC(=O)N[C@@H](Cc1c[nH]c2ccccc12)C(=O)N[C@@H](Cc1ccccc1)C(=O)O)C(C)C` [Vif 25-39 (27AA28)] (H-VKAAMYVSGKARGWF-OH): the IC50 on A3G came to 4.5 µM. Turning to Vif26-39 (peptide), the IC50 of inhibition of ssDNA deamination by purified A3G in series [1] came to 80 µM.

For the molecule Vif 25-39 (26A) (peptide), the IC50 of inhibition of ssDNA deamination by purified A3G in series [1] stood at 8 µM.

B1: Vif107-115 (peptide)
peptide: IHLYYFDCF
Consider B1, for which, in series [2], the “IC50 of inhibition of ssDNA deamination by purified A3G” value came out at 0.1 µM.

B2: A3F305-311 (peptide)
peptide: RLYYFWD
As to B2, the IC50 of inhibition of ssDNA deamination by purified A3G in series [1] was 1 µM.

B3: A3G226-240 (peptide)
peptide: RMHNDTWVLLNQRRG
In series [1], B3 yielded an IC50 of inhibition of ssDNA deamination by purified A3G of 60 µM.

B4: A3F304-312 (peptide)
peptide: ARLYYFWDT
The molecule B4 gave an IC50 of inhibition of ssDNA deamination by purified A3G in series [1] of 8 µM.

B5: A3G211-225 (peptide)
peptide: WVRGRHETYLCYEVE
In series [1], B5 registered an IC50 of inhibition of ssDNA deamination by purified A3G of 10 µM.

The values above are taken from PMC4712096 (The FEBS journal, 2015).
